What was measured:
[1] = tested on: MOLT-4; experiment: Antiproliferative activity against human MOLT4 cells after 48 hrs by Coulter counting analysis; assay type: functional, cell-based; details: MOLT-4, 48 h
[2] = tested on: FM3A; experiment: Antiproliferative activity against mouse FM3A cells after 48 hrs by Coulter counting analysis; assay type: functional, cell-based
[3] = tested on: HeLa; experiment: Antiproliferative activity against human HeLa cells after 48 hrs by Coulter counting analysis; assay type: functional, cell-based
[4] = tested on: L1210; experiment: Antiproliferative activity against mouse L1210 cells after 48 hrs by Coulter counting analysis; assay type: functional, cell-based; details: L1210, 48 h
[5] = tested on: CCRF-CEM; experiment: Antiproliferative activity against human CEM cells after 48 hrs by Coulter counting analysis; assay type: cell-based
[6] = Solubility of the compound; assay type: physicochemical
[7] = tested on: K562; experiment: Cell cycle arrest in human K562 cells assessed as accumulation at G0-G1 phase at IC75 after 72 hrs using propidium iodide staining by flow cytometry; assay type: functional
In short: (§1)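 K562 cells were cultured 72 h with or without compound, then stained with propidium iodide and analysed by flow cytometry. The proportions of cells in sub-G1, G0–G1, S and G2-M were read from DNA histograms and compared with untreated controls.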

[8] = tested on: K562; experiment: Cell cycle arrest in human K562 cells assessed as accumulation at G2-M phase at IC75 after 72 hrs using propidium iodide staining by flow cytometry; assay type: functional; in short: as §1
[9] = tested on: K562; experiment: Cell cycle arrest in human K562 cells assessed as accumulation at subG1 phase at IC75 after 72 hrs using propidium iodide staining by flow cytometry; assay type: functional; in short: as §1
[10] = Inhibition of bovine brain tubulin polymerization; design: species or system Bos taurus
[11] = tested on: K562; experiment: Antiproliferative activity against human K562 cells after 48 hrs by Coulter counting analysis; assay type: functional, cell-based; details: K562, 48 h
[12] = tested on: K562; experiment: Cell cycle arrest in human K562 cells assessed as accumulation at S phase at IC75 after 72 hrs using propidium iodide staining by flow cytometry; assay type: functional; in short: as §1

SMILES | IC50 [1] [µM] | IC50 [3] [µM] | IC50 [4] [µM] | IC50 [5] [µM] | solubility [6] | IC50 [10] [µM] | IC50 [2] [µM] | Activity [7] [%] | Activity [8] [%] | Activity [9] [%] | IC75 [11] [µM] | Activity [12] [%]
C=C(Br)C(=O)Nc1ccc(/C=C/C(=O)c2cccc(OC)c2)cc1 | 0.85 | 0.7 | 2.1 | 2.3 | – | – | 2.7 | – | – | – | – | –
C=C(Br)C(=O)Nc1ccc(/C=C/C(=O)c2ccc(Cl)cc2)cc1 | 0.81 | 1.6 | 1.1 | 0.95 | – | – | 1.3 | – | – | – | – | –
C=C(Br)C(=O)Nc1ccc(/C=C/C(=O)c2cccc3ccccc23)cc1 | 2.1 | 2 | 1.1 | 3.1 | – | – | 2.4 | – | – | – | – | –
C=C(Br)C(=O)Nc1ccc(/C=C/C(=O)c2ccccc2)cc1 | 3.1 | 3.9 | 5 | 4 | – | – | 3.9 | – | – | – | – | –
C=C(Br)C(=O)Nc1ccc(C(=O)/C=C/c2cc(OC)cc(OC)c2)cc1 | 1.5 | 1.7 | 2.7 | 2.2 | – | – | 2 | – | – | – | – | –
C=C(Br)C(=O)Nc1ccc(C(=O)/C=C/c2cccc(OC)c2)cc1 | 1.1 | 0.5 | 1.1 | 1.8 | – | – | 1.8 | – | – | – | – | –
C=C(Br)C(=O)Nc1ccc(C(=O)/C=C/c2ccccc2)cc1 | 0.5 | 0.96 | 0.88 | 1.5 | Insoluble | > 40 | 0.69 | 23 | 13 | 47.6 | 2.77 | 16.4
C=C(Br)C(=O)Nc1ccc(C(=O)/C=C/c2ccc(OC)cc2OC)cc1 | 1.5 | 1.1 | 0.52 | 1.1 | – | – | 1.2 | – | – | – | – | –
COc1cc(/C=C/C(=O)c2ccc(N)cc2)cc(OC)c1OC | 5.6 | 6.9 | 7.8 | 2.3 | – | – | 8.8 | – | – | – | – | –

Now from value to compound, other results behind:

IC50 [1] [µM] | IC50 [3] [µM] | IC50 [4] [µM] | IC50 [5] [µM] | solubility [6] | IC50 [10] [µM] | SMILES | IC50 [2] [µM] | Activity [7] [%] | Activity [8] [%] | Activity [9] [%] | IC75 [11] [µM] | Activity [12] [%]
7.5 | 7.9 | 6 | 5.7 | – | – | COc1cc(/C=C/C(=O)c2ccc(N)cc2)cc(OC)c1 | 12 | – | – | – | – | –
8.6 | 7.8 | 25 | 9.3 | – | – | COc1ccc(/C=C/C(=O)c2ccc(N)cc2)cc1OC | 35 | – | – | – | – | –
13 | 15 | 87 | 27 | – | – | Nc1ccc(/C=C/C(=O)c2cccs2)cc1 | 123 | – | – | – | – | –
13 | 31 | 26 | 15 | – | – | Nc1ccc(/C=C/C(=O)c2ccc(Cl)c(Cl)c2)cc1 | 33 | – | – | – | – | –
12 | 40 | 49 | 31 | – | – | Cc1ccc(C(=O)/C=C/c2ccc(N)cc2)cc1 | 107 | – | – | – | – | –
1.7 | 2.1 | 1.9 | 1.8 | – | – | C=C(Br)C(=O)Nc1ccc(/C=C/C(=O)c2ccc(C)cc2)cc1 | 2.1 | – | – | – | – | –
2.8 | 7.7 | 3.4 | 4 | – | – | C=C(Br)C(=O)Nc1ccc(/C=C/C(=O)c2ccc(I)cc2)cc1 | 8.3 | – | – | – | – | –
9.9 | 28 | 67 | 20 | – | – | CN(C)c1ccc(/C=C/C(=O)c2ccc(N)cc2)cc1 | 96 | – | – | – | – | –
10 | 36 | 88 | 34 | – | – | Nc1ccc(/C=C/C(=O)c2ccccc2)cc1 | 146 | – | – | – | – | –
7.5 | 58 | 50 | 16 | – | – | Nc1ccc(/C=C/C(=O)c2ccc(I)cc2)cc1 | 110 | – | – | – | – | –
0.68 | 1 | 0.62 | 0.99 | Insoluble | > 40 | C=C(Br)C(=O)Nc1ccc(/C=C/C(=O)c2ccc(Br)cc2)cc1 | 1.1 | 35.9 | 16.2 | 20.4 | 0.84 | 27.5
20 | 22 | 34 | 18 | – | – | COc1ccc(/C=C/C(=O)c2ccc(N)cc2)c(OC)c1 | 43 | – | – | – | – | –
7.8 | 43 | 111 | 21 | – | – | Nc1ccc(/C=C/C(=O)c2ccc(Cl)cc2)cc1 | 178 | – | – | – | – | –

— ChEMBL document CHEMBL1153932, “Hybrid alpha-bromoacryloylamido chalcones. Design, synthesis and biological evaluation” (Bioorg Med Chem Lett, 2009)
